Measurements taken from ChEMBL document CHEMBL3392966, “Antiproliferative activity of synthetic fatty acid amides from renewable resources” (Bioorg Med Chem, 2015).
In brackets after ≈: the same amount, converted by molar mass.

What was measured:
786-0 [1] = test: Antiproliferative activity against human 786-0 cells assessed as tumor growth inhibition after 48 hrs by sulforhodamine B assay; type: functional; settings: 786-0, 48 h
Method in brief: (§1)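 Tumor cells grown in RPMI 1640 with 5% fetal bovine serum, with penicillin/streptomycin in experimental cultures. Exposed in 96-well plates to samples in DMSO/RPMI at 0.25, 2.5, 25 and 250 µg/mL, 37 °C, 5% CO2, 48 h. Fixed with 50% trichloroacetic acid before (T0) and after treatment, protein stained with sulforhodamine B and read at 540 nm. GI50, TGI and LC50 in µg/mL from dose-response curves by non-linear regression.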

NCI/ADR-RES [2] = test: Antiproliferative activity against human NCI/ADR-RES cells assessed as tumor growth inhibition after 48 hrs by sulforhodamine B assay; type: functional; method in brief: as §1
786-0 [3] = test: Antiproliferative activity against human 786-0 cells after 48 hrs by sulforhodamine B assay; type: functional; settings: 786-0, 48 h; method in brief: as §1
U-251 [4] = test: Antiproliferative activity against human U251 cells after 48 hrs by sulforhodamine B assay; type: functional; settings: U-251, 48 h; method in brief: as §1
NCI-H460 [5] = test: Antiproliferative activity against human NCI-H460 cells assessed as tumor growth inhibition after 48 hrs by sulforhodamine B assay; type: functional; settings: NCI-H460, 48 h; method in brief: as §1
[6] = Antiproliferative activity against human OVCAR3 cells assessed as tumor growth inhibition after 48 hrs by sulforhodamine B assay; type: functional; settings: OVCAR-3, 48 h; method in brief: as §1
MCF7 [7] = test: Antiproliferative activity against human MCF7 cells after 48 hrs by sulforhodamine B assay; type: functional; settings: MCF7, 48 h; method in brief: as §1
U-251 [8] = test: Antiproliferative activity against human U251 cells assessed as tumor growth inhibition after 48 hrs by sulforhodamine B assay; type: functional; settings: U-251, 48 h; method in brief: as §1
NCI-H460 [9] = test: Antiproliferative activity against human NCI-H460 cells after 48 hrs by sulforhodamine B assay; type: functional; settings: NCI-H460, 48 h; method in brief: as §1
U-251 [10] = test: Cytotoxicity against human U251 cells; type: cell-based
[11] = Antiproliferative activity against human OVCAR3 cells after 48 hrs by sulforhodamine B assay; type: functional; settings: OVCAR-3, 48 h; method in brief: as §1
HaCaT [12] = test: Cytotoxicity against human HaCaT cells after 48 hrs by sulforhodamine B assay; type: cell-based
NCI/ADR-RES [13] = test: Antiproliferative activity against human NCI/ADR-RES cells after 48 hrs by sulforhodamine B assay; type: functional; method in brief: as §1
[14] = Antiproliferative activity against human PC3 cells assessed as tumor growth inhibition after 48 hrs by sulforhodamine B assay; type: functional; settings: PC-3, 48 h; method in brief: as §1
[15] = Antiproliferative activity against human PC3 cells after 48 hrs by sulforhodamine B assay; type: functional; settings: PC-3, 48 h; method in brief: as §1
MCF7 [16] = test: Antiproliferative activity against human MCF7 cells assessed as tumor growth inhibition after 48 hrs by sulforhodamine B assay; type: functional; settings: MCF7, 48 h; method in brief: as §1
Vero [17] = test: Cytotoxicity against african green monkey Vero cells assessed as tumor growth inhibition after 48 hrs by sulforhodamine B assay; type: cell-based; settings: chlorocebus sabaeus
Method in brief: (§2)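 Non-tumor lines (human HaCaT keratinocytes; Vero) in RPMI 1640 with 5% FBS, with penicillin/streptomycin added to experimental cultures. 48 h exposure at 0.25–250 µg/mL (DMSO/RPMI), 37 °C, 5% CO2. TCA fixation at time zero and at end, sulforhodamine B protein stain, absorbance 540 nm. TGI (total growth inhibition) from non-linear regression of the dose-response curve.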

Vero [18] = test: Cytotoxicity against african green monkey Vero cells after 48 hrs by sulforhodamine B assay; type: cell-based; settings: chlorocebus sabaeus
HaCaT [19] = test: Cytotoxicity against human HaCaT cells assessed as tumor growth inhibition after 48 hrs by sulforhodamine B assay; type: cell-based; method in brief: as §2

SMILES | TGI (786-0 [1]) [µg/mL] | TGI (NCI/ADR-RES [2]) [µg/mL] | GI50 (786-0 [3]) [µg/mL] | GI50 (U-251 [4]) [µg/mL] | TGI (NCI-H460 [5]) [µg/mL] | TGI [6] [µg/mL] | GI50 (MCF7 [7]) [µg/mL] | TGI (U-251 [8]) [µg/mL] | GI50 (NCI-H460 [9]) [µg/mL] | LC50 (U-251 [10]) [µg/mL] | GI50 [11] [µg/mL] | LC50 (HaCaT [12]) [µg/mL] | GI50 (NCI/ADR-RES [13]) [µg/mL] | TGI [14] [µg/mL] | GI50 [15] [µg/mL] | TGI (MCF7 [16]) [µg/mL] | TGI (Vero [17]) [µg/mL] | LC50 (Vero [18]) [µg/mL] | TGI (HaCaT [19]) [µg/mL]
CCCCCC[C@@H](O)C/C=C\CCCCCCCC(=O)N[C@@H](C)c1ccccc1 | 60.1 (≈ 150 µM) | > 250 | 6.7 (≈ 16.7 µM) | 3.6 (≈ 8.96 µM) | 132 (≈ 329 µM) | > 250 | 5.1 (≈ 12.7 µM) | 13.9 (≈ 34.6 µM) | 8.3 (≈ 20.7 µM) | 63.6 (≈ 158 µM) | 11.1 (≈ 27.6 µM) | 9.7 (≈ 24.2 µM) | 1.9 (≈ 4.73 µM) | 142 (≈ 353 µM) | 11.7 (≈ 29.1 µM) | 84.5 (≈ 210 µM) |  |  | 
CCCCCC[C@@H](O)C/C=C\CCCCCCCC(=O)N1CCCC1 | 6.9 (≈ 19.6 µM) | 4 (≈ 11.4 µM) | 4.1 (≈ 11.7 µM) | 1.5 (≈ 4.27 µM) | 6.2 (≈ 17.6 µM) | 4.1 (≈ 11.7 µM) | 4.4 (≈ 12.5 µM) | 4.4 (≈ 12.5 µM) | 6.9 (≈ 19.6 µM) |  | 4.3 (≈ 12.2 µM) |  | 4 (≈ 11.4 µM) | 4.3 (≈ 12.2 µM) | 6.2 (≈ 17.6 µM) | 1.5 (≈ 4.27 µM) | 6.8 (≈ 19.3 µM) | 4 (≈ 11.4 µM) | 
CCCCC/C=C\C/C=C\CCCCCCCC(=O)N1CCCC1 | 21.9 (≈ 65.7 µM) | 7.7 (≈ 23.1 µM) | 4.7 (≈ 14.1 µM) | 4.2 (≈ 12.6 µM) | 36.6 (≈ 110 µM) | 33.9 (≈ 102 µM) | 4.2 (≈ 12.6 µM) | 12 (≈ 36 µM) | 7 (≈ 21 µM) | 44.4 (≈ 133 µM) | 5.7 (≈ 17.1 µM) |  | 4.7 (≈ 14.1 µM) | 32.6 (≈ 97.7 µM) | 4.7 (≈ 14.1 µM) | 27.5 (≈ 82.4 µM) | 45.1 (≈ 135 µM) | 13.7 (≈ 41.1 µM) | 
CCCCCCCC/C=C\CCCCCCCC(=O)N[C@H](C)c1ccccc1 | 84.8 (≈ 220 µM) | 35.3 (≈ 91.5 µM) | 26.8 (≈ 69.5 µM) | 6.1 (≈ 15.8 µM) | 106 (≈ 274 µM) | > 250 | 6.1 (≈ 15.8 µM) | 28.3 (≈ 73.4 µM) | 36.6 (≈ 94.9 µM) |  | 56.9 (≈ 148 µM) |  | 3 (≈ 7.78 µM) | 162 (≈ 419 µM) | 46.9 (≈ 122 µM) | 40.8 (≈ 106 µM) | 43 (≈ 112 µM) | 10.3 (≈ 26.7 µM) | 
CCCCCCCC/C=C\CCCCCCCC(=O)N1CCCC1 | 23.3 (≈ 69.4 µM) | 5.6 (≈ 16.7 µM) | 5.2 (≈ 15.5 µM) | 3.8 (≈ 11.3 µM) | 153 (≈ 456 µM) | 14 (≈ 41.7 µM) | 5.2 (≈ 15.5 µM) | 5.8 (≈ 17.3 µM) | 45.6 (≈ 136 µM) | 14.2 (≈ 42.3 µM) | 11.5 (≈ 34.3 µM) |  | 0.2 (≈ 0.596 µM) | 21.9 (≈ 65.3 µM) | 13 (≈ 38.7 µM) | > 250 | 10.6 (≈ 31.6 µM) | 3.9 (≈ 11.6 µM) | 
CCCCCC[C@@H](O)C/C=C\CCCCCCCC(=O)NCCO | 20.4 (≈ 59.7 µM) | 5.4 (≈ 15.8 µM) | 6.6 (≈ 19.3 µM) | 3.6 (≈ 10.5 µM) | 9.8 (≈ 28.7 µM) | 8.8 (≈ 25.8 µM) | 6.5 (≈ 19 µM) | 6.5 (≈ 19 µM) | 4.1 (≈ 12 µM) |  | 4.1 (≈ 12 µM) |  | 2.8 (≈ 8.2 µM) | 23.5 (≈ 68.8 µM) | 6.3 (≈ 18.4 µM) | 3.7 (≈ 10.8 µM) | 7.6 (≈ 22.3 µM) | 3.4 (≈ 9.96 µM) | 
COc1cccc2c1C(=O)c1c(O)c3c(c(O)c1C2=O)C[C@@](O)(C(=O)CO)C[C@@H]3O[C@H]1C[C@H](N)[C@H](O)[C@H](C)O1 [DOXORUBICIN] | > 25 | 1.6 (≈ 2.94 µM) |  |  | 4.9 (≈ 9.02 µM) | 7.6 (≈ 14 µM) |  | 0.92 (≈ 1.69 µM) |  |  |  |  |  | 11.7 (≈ 21.5 µM) |  | 3.3 (≈ 6.07 µM) | 4.1 (≈ 7.54 µM) |  | 2.3 (≈ 4.23 µM)
